Common to all, as to assay type: ADME, organism-based
Data set [1] is described as follows: Drug level in rat brain at 10 mg/kg, sc after 1 hr. More on the design: dose 10 mg/kg, route subcutaneous. To be noted: read-out: Drug uptake. The gist of the method: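 Rats dosed 10 mg/kg sc; total brain level measured 1 h after dosing.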
The nature of data set [2]: Oral bioavailability in rat at 10 mg/kg administered as single dose. To be noted: in vivo.
Data set [3] can be described thus: Volume of distribution in rat. To be noted: in vivo.

As for `COCCc1ccc(-c2c(C)nc3c(N4CCOCC4)nccn23)cn1`, in data set [1], the concentration at 1 h worked out at 1210 ng/g. Further, in data set [2], the bioavailability worked out at 45%. This compound also yielded a Vd in data set [3] of 1.9 L/kg.
